Sampled rows, rich in hits. Any-hit rate of the full collection: about 3.5%.
MrgX1 agonist: activates human MrgX1 receptor signaling | MrgX1-HEK293 cells, Fluo-4 calcium fluorescence, agonist mode; hits give high values | AID 588627 | B-score at 10 µM | 0.44% of 310,000 active | Q96LB2;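 active = calcium response B-score plate-corrected fluorescence ratio at least 3 library SD, with starting fluorescence B-score inside 5 SD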
Target sequence (Q96LB2 whole entry, looked up): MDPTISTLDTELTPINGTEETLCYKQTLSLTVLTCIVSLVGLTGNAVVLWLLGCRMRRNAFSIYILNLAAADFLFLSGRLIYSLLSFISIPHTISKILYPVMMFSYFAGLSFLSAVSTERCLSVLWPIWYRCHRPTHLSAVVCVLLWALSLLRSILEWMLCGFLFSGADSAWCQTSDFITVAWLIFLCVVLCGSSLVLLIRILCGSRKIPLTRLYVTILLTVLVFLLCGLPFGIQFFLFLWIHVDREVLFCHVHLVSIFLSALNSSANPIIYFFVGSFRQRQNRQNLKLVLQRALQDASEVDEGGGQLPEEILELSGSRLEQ
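Test system: Stable human MrgX1 HEK293 cell line | Schedule: Overnight plating before 1 h dye loading | Read-out basis: Baseline-normalised fluorescence change ratio, B-scored | Detection: Kinetic calcium dye fluorescence, Fluo-4 NW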
RGS4 act: potentiators or activators of RGS4; HEK293 M3R/inducible RGS4, carbachol calcium flux Fluo4; hits give low values; B-score at 10 µM; 0.92% of 310,000 active; AID 463111;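 active = B-score of the integrated calcium signal more than 4 SD below the library mean, with starting fluorescence not abnormally high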;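 also: negative B-score means reduced calcium response which marks RGS4 activation or potentiation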
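test system = HEK293 cells with stable M3R and inducible RGS4 | schedule = recording 10 s baseline at 1 Hz, 100 s post-agonist | technique = Fluo4-AM (2 µM) calcium-flux fluorescence, kinetic read | measure = Agonist-evoked peak-minus-minimum fluorescence over baseline, integrated ratio, B score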
MrgX1 PAM: allosterically activates human MrgX1 receptor signaling | Q96LB2 | 0.63% of 310,000 active | MrgX1-HEK293, Fluo-4 calcium flux, FDSS; hits give high values | B-score at 10 µM;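 active = plate-corrected calcium response at least 3 library SD above typical, normal starting fluorescence, not activating the receptor alone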;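 also: compound read alongside a low EC10 to EC30 dose of BAM8-22 agonist; peak minus trough fluorescence over baseline measured at the second addition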
MrgX1 antagonist: blocks BAM8-22 activation of human MrgX1 receptor | 1.3% of 310,000 active | MRGX1-HEK293 calcium flux, Fluo-4, BAM8-22 antagonism; hits give low values | Q96LB2 | B-score at 10 µM;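 active = calcium-response B-score plate-corrected more than 3 library SD below zero, starting fluorescence within 5 deviations, no agonist response on first addition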;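 also: peak minus trough fluorescence over baseline after final BAM8-22 challenge near maximal dose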
RGS4 inh: human RGS4 inhibition; P49798; HEK293 M3R/RGS4 inducible, Fluo-4 calcium flux; hits give high values; triggered by carbachol at its EC20; B-score at 10 µM; 0.45% of 310,000 active; AID 463165;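 active = B-score, a plate-corrected calcium signal, over three deviations above library mean, with baseline fluorescence within five deviations of library mean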;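 also: RGS4 expression induced by doxycycline in cells with stable M3 receptor; B-score is computed from the integrated fluorescence ratio over baseline after carbachol; higher B-score means a larger calcium signal and so more RGS4 inhibition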
Target sequence (P49798 whole entry, looked up): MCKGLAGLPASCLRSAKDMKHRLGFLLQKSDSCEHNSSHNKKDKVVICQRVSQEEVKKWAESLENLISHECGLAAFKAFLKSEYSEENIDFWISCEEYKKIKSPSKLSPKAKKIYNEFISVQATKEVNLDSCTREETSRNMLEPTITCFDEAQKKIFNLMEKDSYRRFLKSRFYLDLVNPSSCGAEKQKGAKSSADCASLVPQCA
RGS4 inh valid: RGS4 inhibitor validation. shares compounds with RGS4 inh. HEK293 M3R/RGS4, carbachol calcium Fluo-4 fluorescence; carbachol added at its EC20; 0 = buffer wells, 100 = carbachol control. calcium response, % at 10 µM. 65% of 1,700 active. AID 492999;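 active = duplicate-averaged calcium response above the buffer-only control mean plus 5 SD of those controls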;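 also: integrated fluorescence ratio F max minus min over baseline F0; higher response in RGS4-induced cells means RGS4 inhibition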
RGS4 uninduced: counter-screen for RGS4 inhibitors: effect in non-induced cells; activity (percent), % at 10 µM; HEK293 M3R non-induced, carbachol calcium Fluo-4; submaximal (EC20) carbachol stimulus; buffer wells 0%, carbachol control wells 100%; shares compounds with RGS4 inh; 20% of 1,900 active; AID 493000; call rule not given here;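 also: RGS4 induction absent so cells express M3R without RGS4; higher means more calcium signal and flags a non-specific hit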
M3R basal Ca ctr: second counter-screen for RGS4 inhibitors: non-induced cells without carbachol; shares compounds with RGS4 inh; HEK293 M3R/RGS4 non-induced, Fluo-4 calcium, no carbachol; normalised: buffer wells 0%, carbachol wells 100%; calcium response (agonist-mode artifact), % at 10 µM; 22% of 1,900 active;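 active = duplicate-averaged calcium rise in uninduced cells above buffer wells' mean plus 5 SD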
Numbers without * were called inactive; i = inactive; . = not tested or not shown.

SMILES	MrgX1 agonist	RGS4 act	MrgX1 PAM	MrgX1 antagonist	RGS4 inh	RGS4 inh valid	RGS4 uninduced	M3R basal Ca ctr
COc1ccc2[nH]cc(C=O)c2c1	i	i	i	i	i	.	.	.
COc1ccc(S(=O)(=O)N2CCN(C(=O)c3ccc([N+](=O)[O-])o3)CC2)cc1	i	i	i	i	i	.	.	.
CCCCCN1CC(=O)N2[C@@H](Cc3c([nH]c4ccccc34)C2(C)C)C1=O	i	i	i	i	i	.	.	.
CC(=O)N(C)Cc1ccc(C(=O)CCl)cc1	i	i	i	i	11.4*	22.5%*	i	21.0%*
O=C(CN1C(=O)S/C(=C\C=C\c2ccccc2)C1=O)N1CCOCC1	i	i	i	i	8.54*	9.5%*	i	i
CN(CC(=O)Nc1ccccc1C(F)(F)F)C(=O)c1ccc(-c2ccc(Cl)cc2)o1	i	i	i	i	i	.	.	.
CCCN1CCN(CCCNC(=O)CN2C(=O)C(CC)Oc3ccccc32)CC1 (centres undefined)	i	i	i	i	i	.	.	.
CCCCNC(=O)N1CCN(c2ccnc3cc(Cl)ccc23)CC1	i	i	i	i	i	.	.	.
CCOC(=O)[C@@H]1[C@H]2COc3ccccc3[C@@H]2N2C(=O)N(c3cccc(F)c3)C(=O)[C@]12C	i	i	i	i	i	i	i	i
COc1ccc(C(C(=O)NC2CCCCC2)N(Cc2ccco2)C(=O)c2snc(C(N)=O)c2N)cc1 (centres undefined)	.	i	.	.	i	.	.	.
COc1cccc(C(=O)O/N=C(\N)Cc2ccc(Cl)cc2)c1	i	i	i	i	8.75*	7.5%*	i	i
C[N+]1(C)CC[C@H](OC(=O)[C@@](O)(c2ccccc2)C2CCCC2)C1	i	i	i	i	i	.	.	.
COc1ccc2c(c1OC)C(=O)OC2Nc1nc(-c2ccc(-c3ccccc3)cc2)cs1 (centres undefined)	i	i	i	i	i	i	i	8.0%*
NC(=O)CC(NC(=O)Cc1ccc(Cl)cc1)c1ccc(NC2CCCC2)c([N+](=O)[O-])c1 (centres undefined)	i	i	i	i	i	i	i	i
O=C(NN1C(=O)/C(=C/c2ccc(O)cc2)SC1=S)c1cccc(O)c1	i	i	i	i	i	.	.	.
COc1cc(/C=C2\C(=O)N(c3ccc(NC(C)=O)cc3)N=C2c2ccccc2)ccc1O	i	i	i	i	6.15*	i	i	15.5%*
O=C(/C=C/c1ccc(O)c(O)c1)c1ccccc1O	i	i	13.5*	i	12.6*	25.0%*	48.5%*	i
CC(C)[C@@H](C(=O)N1CCCC1)N1C(=O)N2CCc3c([nH]c4ccccc34)[C@@]2(C)C1=O	i	i	i	i	i	.	.	.
O=C(C[n+]1cc(-c2ccc(Cl)cc2)n2c1CCCCC2)c1ccccc1	i	i	i	i	i	.	.	.
CCOC(=O)c1c(-c2ccccc2)csc1NC(=O)CSc1nc(C)cc(C)n1	i	i	i	i	i	i	i	i
CN1[C@@H]2CC[C@H]1CC(OC(=O)C(O)c1ccccc1)C2 (some centres undefined)	i	.	i	i	.	.	.	.
Cc1ccc(NC(=O)CN(C)C(=O)Cn2cc(C(F)(F)F)cc(Cl)c2=O)cc1	i	i	i	i	5.51*	i	i	i
CN1C(=O)CC(N2CCC(C(N)=O)CC2)C1=O (centres undefined)	i	i	i	i	i	.	.	.
O=C1Nc2ccccc2/C1=N\N=C\C1=C(N2CCOCC2)C(=C\c2ccccc2)/CC1	i	i	i	i	i	.	i	i
CCC(c1nnnn1Cc1ccco1)N(Cc1cc2cc(C)cc(C)c2[nH]c1=O)CC1CCCO1 (centres undefined)	i	i	i	i	5.81*	i	i	i
SMILES	MrgX1 agonist	RGS4 act	MrgX1 PAM	MrgX1 antagonist	RGS4 inh	RGS4 inh valid	RGS4 uninduced	M3R basal Ca ctr
S=C(Nc1ccccc1Cl)Nc1ccc(Cl)cc1Cl	i	i	i	i	i	.	.	.
COc1ccc(-c2cc(C(F)(F)F)n3nc(C(=O)NCc4ccco4)cc3n2)cc1OC	i	i	i	i	8.23*	10.0%*	i	10.0%*
O=C(COc1ccccc1Cl)NCCCNC(=O)c1cccnc1	i	i	i	i	i	.	.	.
CC(=C/c1ccccc1)/C=N/NC(=O)c1ccc2nc[nH]c2c1	i	i	i	i	i	.	.	.
S=c1[nH]nc(-c2ccncc2)n1/N=C/C(Cl)=C\c1ccccc1	i	i	i	i	9.84*	20.5%*	44.0%*	i
NC1=NC(=Nc2ccc(Cl)cc2)c2ccccc21	i	i	i	i	7.96*	8.0%*	i	i
O=C(N/N=C/c1ccncc1)c1ccc(COc2cccc3cccnc23)cc1	i	i	i	i	i	.	.	.
COc1cccc(NC(=O)c2ccc3c(c2)C(=O)N(CC2CCCO2)C3=O)c1 (centres undefined)	i	i	i	i	i	.	.	.
CCOc1cccc(-c2c(C(=O)N/N=C/c3cccnc3)nnn2-c2nonc2N)c1	i	i	i	i	i	i	i	i
COc1ccc(-c2noc(C(C)NC(=O)c3ccco3)n2)cc1OC (centres undefined)	i	i	i	i	i	.	.	.
CC1CCN(c2c(NCC3CCC(C(=O)NCCCc4ccccc4)CC3)c(=O)c2=O)CC1 (centres undefined)	i	i	i	i	6.42*	6.0%*	i	i
O=C(Cn1cc(C(F)(F)F)cc(Cl)c1=O)Nc1ccc(N2CCOCC2)cc1	i	i	i	i	i	.	.	.
CC1=NN(c2cccc(C(=O)O)c2)C(=O)/C1=C\C=C\c1ccco1	i	i	i	i	9.83*	16.5%*	34.0%*	i

Screens as filed in PubChem BioAssay.
